Results of several laboratories.
Protocols differ between the studies behind these lines.
Target: 5-hydroxytryptamine receptor 2A (HTR2A, Homo sapiens, UniProt P28223)
Observed: ligand displacement

COc1ccc(-n2nc(OCCCN3CCCCC3)ccc2=O)cc1 — inhibition (1 µM): 49.4%
C#CCOCCOCCOc1ccc2c3c1C1CCCC1N3CCNC2 (racemic) — inhibition (radioligand; 10 µM): ~70%
CCN(CC)c1ccc(C2Nc3ccc(C(=O)c4ccccc4)cc3NC3=C2C(=O)CC(C)(C)C3)cc1 (stereo not shown) — inhibition (radioligand; 10 µM): -10%
COc1cc2c3c(c1OC)-c1cc4c(cc1CC3N(C)CC2c1ccccc1)OCO4 (stereo not shown) — inhibition (radioligand; 10 µM): < 50%
Oc1cccc(Nc2nc(-c3ccc(F)cc3F)cs2)c1 — inhibition (radioligand; 10 µM): 67%
CN1CCN(CCCOc2ccc(=O)n(-c3ccc(Cl)c(Cl)c3)n2)CC1 — inhibition (1 µM): 34.9%
CCCNc1nc2ccccc2n1Cc1ccc(Cl)cc1 — inhibition (10 µM): 59.8%
O=C1N=C(N2CCCCN2)S/C1=C\c1ccc(F)cc1O — inhibition (radioligand; 10 µM): 17%
N#Cc1cc(Cn2c(N3CCCC3)nc3ccccc32)ccc1F — inhibition (10 µM): 5.32%
O=C(c1ccc(Cl)cc1)N(Cc1ccccc1)C1CCCCC1 — inhibition (radioligand; 10 µM): 14.5%
